Columns and labels:
Conditions in all cases: in vivo
[1] = Biodistribution in 50 mg/kg cyclosporin A pretreated Wistar rat frontal cortex at 27+/-2 MBq, iv after 80 mins; assay type: ADME, organism-based; set-up: dose 50 mg/kg, route intravenous
Muscle tissue [2] = assay: Biodistribution in 50 mg/kg cyclosporin A pretreated Wistar rat muscle at 27+/-2 MBq, iv after 80 mins; assay type: ADME, organism-based; set-up: dose 50 mg/kg, route intravenous
[3] = Biodistribution in Wistar rat bulbus olfactorius at 40+/-4 MBq, iv after 80 mins; assay type: ADME, organism-based, Olfactory bulb
[4] = Biodistribution in Wistar rat trachea at 40+/-4 MBq, iv after 80 mins; assay type: ADME, organism-based
[5] = Biodistribution in Wistar rat fat at 40+/-4 MBq, iv after 80 mins; assay type: ADME, organism-based, Adipose tissue
Summary of the method: (§1)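 Male Wistar rats (12 h light/dark, chow ad libitum) were fitted with a femoral arterial cannula under isoflurane. They were pretreated via tail vein with saline, cyclosporin A (50 mg/kg), or nonradioactive tracer compound (15 mg/kg; 10 mg/mL in saline with 35% ethanol). The 11C tracer was then given via penile vein, followed by 76 min microPET. Animals were then terminated; excised tissues were weighed and gamma-counted with decay correction. Values are SUVs (tissue MBq/g × body weight g / injected MBq).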

Colon = assay: Biodistribution in Wistar rat colon at 40+/-4 MBq, iv after 80 mins; assay type: ADME, organism-based; summary of the method: as §1
[6] = Biodistribution in 50 mg/kg cyclosporin A pretreated Wistar rat trachea at 27+/-2 MBq, iv after 80 mins; assay type: ADME, organism-based; set-up: dose 50 mg/kg, route intravenous
Lung = assay: Biodistribution in 50 mg/kg cyclosporin A pretreated Wistar rat lung at 27+/-2 MBq, iv after 80 mins; assay type: ADME, organism-based; set-up: dose 50 mg/kg, route intravenous
[7] = Biodistribution in 50 mg/kg cyclosporin A pretreated Wistar rat fat at 27+/-2 MBq, iv after 80 mins; assay type: ADME, organism-based, Adipose tissue; set-up: dose 50 mg/kg, route intravenous
Summary of the method: (§2)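 Male Wistar rats pretreated via tail vein with saline or cyclosporin A (50 mg/kg, commercial solution), then given the [11C] tracer via penile vein. After microPET scanning the anesthetized rats were killed. Tissues were excised and weighed, and blood was centrifuged into plasma and cells. γ counting with decay correction. Results as SUV (tissue MBq/g × body weight/injected dose).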

Ileum [8] = assay: Biodistribution in 50 mg/kg cyclosporin A pretreated Wistar rat ileum at 27+/-2 MBq, iv after 80 mins; assay type: ADME, organism-based; set-up: dose 50 mg/kg, route intravenous
[9] = Biodistribution in Wistar rat amygdala at 40+/-4 MBq, iv after 80 mins; assay type: ADME, organism-based
Pons = assay: Biodistribution in Wistar rat pons at 40+/-4 MBq, iv after 80 mins; assay type: ADME, organism-based
[10] = Biodistribution in Wistar rat medulla at 40+/-4 MBq, iv after 80 mins; assay type: ADME, organism-based, Medulla of organ; summary of the method: as §1
Cerebellum [11] = assay: Biodistribution in 50 mg/kg cyclosporin A pretreated Wistar rat cerebellum at 27+/-2 MBq, iv after 80 mins; assay type: ADME, organism-based; set-up: dose 50 mg/kg, route intravenous; summary of the method: as §2
Pancreas [12] = assay: Biodistribution in Wistar rat pancreas at 40+/-4 MBq, iv after 80 mins; assay type: ADME, organism-based; summary of the method: as §1
Ileum [13] = assay: Biodistribution in Wistar rat ileum at 40+/-4 MBq, iv after 80 mins; assay type: ADME, organism-based; summary of the method: as §1
Kidney = assay: Biodistribution in 50 mg/kg cyclosporin A pretreated Wistar rat kidney at 27+/-2 MBq, iv after 80 mins; assay type: ADME, organism-based; set-up: dose 50 mg/kg, route intravenous
Hippocampus = assay: Biodistribution in Wistar rat hippocampus at 40+/-4 MBq, iv after 80 mins; assay type: ADME, organism-based; summary of the method: as §1
Brain [14] = assay: Biodistribution in 50 mg/kg cyclosporin A pretreated Wistar rat brain at 27+/-2 MBq, iv after 25 mins; assay type: ADME, organism-based; set-up: dose 50 mg/kg, route intravenous
Summary of the method: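 Male Wistar rats pretreated with saline or cyclosporin A (50 mg/kg, tail vein), then given the [11C] tracer via penile vein. Dynamic microPET with a whole-brain 3D ROI. SUV read from the time-activity curve at 25 min, assuming 1 g/mL tissue density. Mean ± SEM.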

[15] = Biodistribution in 50 mg/kg cyclosporin A pretreated Wistar rat parietal/temporal/occipital cortex at 27+/-2 MBq, iv after 80 mins; assay type: ADME, organism-based; set-up: dose 50 mg/kg, route intravenous
Muscle tissue [16] = assay: Biodistribution in Wistar rat muscle at 40+/-4 MBq, iv after 80 mins; assay type: ADME, organism-based; summary of the method: as §1
[17] = Biodistribution in Wistar rat cingulate cortex at 40+/-4 MBq, iv after 80 mins; assay type: ADME, organism-based; summary of the method: as §1
Duodenum = assay: Biodistribution in 50 mg/kg cyclosporin A pretreated Wistar rat duodenum at 27+/-2 MBq, iv after 80 mins; assay type: ADME, organism-based; set-up: dose 50 mg/kg, route intravenous; summary of the method: as §2
Pancreas [18] = assay: Biodistribution in 50 mg/kg cyclosporin A pretreated Wistar rat pancreas at 27+/-2 MBq, iv after 80 mins; assay type: ADME, organism-based; set-up: dose 50 mg/kg, route intravenous
[19] = Biodistribution in Wistar rat parietal/temporal/occipital cortex at 40+/-4 MBq, iv after 80 mins; assay type: ADME, organism-based; summary of the method: as §1
[20] = Biodistribution in 50 mg/kg cyclosporin A pretreated Wistar rat amygdala at 27+/-2 MBq, iv after 80 mins; assay type: ADME, organism-based; set-up: dose 50 mg/kg, route intravenous; summary of the method: as §2
Cerebellum [21] = assay: Biodistribution in Wistar rat cerebellum at 40+/-4 MBq, iv after 80 mins; assay type: ADME, organism-based
Brain [22] = assay: Biodistribution in Wistar rat brain at 40+/-4 MBq, iv after 25 mins; assay type: ADME, organism-based

## COc1cc2c(cc1OC)CN(CCCC1CCCc3c(O[11CH3])cccc31)CC2 (stereo not drawn)
[1]
  SUV: 1.06
Muscle tissue [2]
  SUV: 0.26
[3]
  SUV: 0.33
[4]
  SUV: 0.78
[5]
  SUV: 0.36
Colon
  SUV: 1.37
[6]
  SUV: 0.74
Lung
  SUV: 0.98
[7]
  SUV: 0.31
Ileum [8]
  SUV: 1.1
[9]
  SUV: 0.37
Pons
  SUV: 0.48
[10]
  SUV: 0.41
Cerebellum [11]
  SUV: 0.99
Pancreas [12]
  SUV: 3.16
Ileum [13]
  SUV: 1.27
Kidney
  SUV: 1.47
Hippocampus
  SUV: 0.3
Brain [14]
  SUV: 2.17
[15]
  SUV: 1.04
Muscle tissue [16]
  SUV: 0.37
[17]
  SUV: 0.37
Duodenum
  SUV: 2.58
Pancreas [18]
  SUV: 2.91
[19]
  SUV: 0.36
[20]
  SUV: 1.07
Cerebellum [21]
  SUV: 0.5
Brain [22]
  SUV: 0.88

Reference: ChEMBL document CHEMBL1137781, “Synthesis and preclinical evaluation of novel PET probes for P-glycoprotein function and expression” (J Med Chem, 2009)
